Experimental findings from ChEMBL document CHEMBL1154067, “Antiviral and cytotoxic activities of aminoarylazo compounds and aryltriazene derivatives” (Bioorg Med Chem, 2009) are described below.

Structures are written as SMILES. Activity calls are given as the source filed them. How the calls were made is not given here. Bounds are passed on as bounds.

Data set [1] concerns Bovine viral diarrhea virus 1. As to the kind of experiment: Antiviral activity against Bovine viral diarrhea virus infected in MDBK cells assessed as inhibition of virus-induced cytopathicity after 3 to 4 days by MTT assay. Format: functional, organism-based. The note with it: Bovine viral diarrhea virus isolates and strains. (Protection from cytopathic effect is a common read-out in antiviral testing.)

The test system of a further data set is MT4. As to the kind of experiment: Cytotoxicity against human MT4 cells after 96 hrs by MTT assay. Format: cell-based. The note with it: mt4, 96 h. An outline of the steps: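 Exponentially growing mock-infected MT-4 seeded at 1 × 10^5 cells/mL in RPMI-1640 with 10% FCS, penicillin and streptomycin. Incubated with or without serial compound dilutions at 37 °C, 5% CO2. Viability by MTT after 96 h. CC50 = concentration reducing viability 50%.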

Data set [2] in a line: Cytotoxicity against MDBK cells after 48 to 96 hrs by MTT assay. Format: cell-based, Bos taurus. The note with it: cattle, mdbk. An outline of the steps:
(§1)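 Mock-infected cells in maintenance medium, MDBK at 6 × 10^5 and BHK at 1 × 10^6 cells/mL initial density, with or without serial compound dilutions. Run in parallel with antiviral assays. Viability by MTT after 48–96 h at 37 °C, 5% CO2. CC50 = concentration reducing viability 50%.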
(Formazan colour is commonly taken as a measure of viable cells.)

For a further data set, the system named is Yellow fever virus. As to the kind of experiment: Antiviral activity against Yellow fever virus infected in BHK-21 cells assessed as inhibition of virus-induced cytopathicity after 3 to 4 days by MTT assay. Format: functional, organism-based.
Data set [3] relates to Mammalian orthoreovirus 1. As to the kind of experiment: Antiviral activity against Reovirus-1 infected in BHK-21 cells assessed as inhibition of virus-induced cytopathicity after 3 to 4 days by MTT assay. The conditions noted are these: Mammalian orthoreovirus 1, BHK-21. Format: functional, organism-based. An outline of the steps: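 BHK-21 cells seeded at 5 × 10^4 cells/well, grown overnight to confluent monolayers at 37 °C in 5% CO2, then infected at m.o.i. 0.01 in serum-free medium. One hour later, MEM Earle's with 1% final inactivated FCS added, with or without serial compound dilutions. Viability read by MTT after 3–4 days at 37 °C. EC50 is the concentration giving 50% protection from cytopathogenicity.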

A further data set concerns Vero. As to the kind of experiment: Cytotoxicity against african green monkey Vero 76 cells by crystal violet staining. It is filed as cell-based. The note with it: chlorocebus sabaeus, vero. An outline of the steps: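 Mock-infected Vero 76 seeded at 4 × 10^5 cells/mL, run in parallel with plaque assays, with or without serial compound dilutions. Cell number of monolayers determined by crystal violet staining. CC50 = concentration reducing viable cell number 50%.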

The test system of a further data set is Coxsackievirus B2. As to the kind of experiment: Antiviral activity against Coxsackie virus type B2 virus infected in african green monkey Vero-76 cells after 3 days by plaque reduction assay. It is filed as functional, organism-based. The note with it: Enterovirus B, Vero 76, 72 h. The essentials:
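Vero 76 cells seeded at 2 × 10^5 cells/well, grown overnight to confluence at 37 °C in 5% CO2, then infected at 50–100 PFU/well. Unadsorbed virus removed. Overlay of DMEM with 1% inactivated FCS and 0.75% methylcellulose, with or without serial compound dilutions. After 3 days at 37 °C, fixed and stained with crystal violet in PBS/50% ethanol; plaques counted. EC50 is the concentration reducing plaque number by 50%.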
(In a plaque reduction assay, fewer plaques than in the control indicate reduced infectivity or spread.)

Data set [4] deals with Respiratory syncytial virus. As to the kind of experiment: Antiviral activity against Respiratory syncytial virus A2 infected in Vero-76 cells after 5 days by plaque reduction assay. The note with it: human respiratory syncytial virus, A2, Vero 76, 120 h. It is filed as functional, organism-based.
The subject of the next data set is Human alphaherpesvirus 1. As to the kind of experiment: Antiviral activity against HSV1 infected in Vero-76 cells after 3 days by plaque reduction assay. It is filed as functional, organism-based. The conditions noted are these: Human alphaherpesvirus 1, Vero 76, 72 h.
Data set [5] in a line: Cytotoxicity against hamster BHK21 cells assessed as reduction in cell viability after 48 to 96 hrs by MTT assay. Format: cell-based, Mesocricetus auratus, BHK-21. The note with it: bhk-21. The essentials: as §1
In another data set the test system is Poliovirus 1. As to the kind of experiment: Antiviral activity against Human poliovirus 1 strain Sabin after 2 days by plaque reduction assay. The note with it: Enterovirus C, 48 h. Format: functional.
Data set [6] concerns Human immunodeficiency virus 1. Description: Antiviral activity against HIV1 infected in human MT4 cells assessed as inhibition of virus-induced cytopathicity after 4 days by MTT assay. It is filed as functional, organism-based.
Data set [7] concerns Vesicular stomatitis virus. Description: Antiviral activity against Vesicular stomatitis virus after 2 days by plaque reduction assay. Format: functional, organism-based.
For a further data set, the system named is Vaccinia virus. Description: Antiviral activity against Vaccinia virus after 3 days by plaque reduction assay. It is filed as functional, organism-based. The note with it: Orthopoxvirus vaccinia.

One may read the EC50 as the concentration needed to bring the measured effect to its halfway point. As a reminder, the CC50 is the concentration giving 50% cytotoxicity.

Take `CCCN(CCC)CCSc1n[nH]c2c3ccccc3nc-2n1`: in [1], the concentration giving a half-maximal response (EC50) is 0.03 µM.

Take `Cn1c2cc(N3CCN(c4ccccn4)CC3)c(N)cc2c(=O)c2c(O)cc(O)cc21`: the concentration giving a half-maximal response (EC50) in data set [1] worked out at 0.6 µM.

For the compound `Brc1ccc(Cn2ccc3nc(-c4ccccc4)nc-3c2)cc1`, the half-maximal effective concentration (EC50) in data set [1] was 0.03 µM.

Regarding `NCCCC[C@H](N)C(=O)Nc1cccc(-c2ccc(NC(=O)Nc3nc4ccccc4s3)nc2)c1`, the half-maximal effective concentration (EC50) in data set [1] was 0.6 µM.

On to `CCOC(=O)N1CCN(/N=N/c2ccccc2)CC1`, for which the half-maximal cytotoxic concentration (CC50) was 100 µM in the data set on MT4, over 100 µM in [2], 90 µM in the data set with Vero and over 100 µM in data set [5]. In addition, the EC50 in the data set with Yellow fever virus was over 100 µM; in data set [3] it was over 100 µM; in the data set with Coxsackievirus B2, 30 µM; in data set [4] it was over 90 µM; in the data set with Human alphaherpesvirus 1, over 90 µM; with Poliovirus 1 it was over 90 µM. Besides, in data set [6], the inhibition entry was “inactive”. Also, the result (in data set [7]; in the data set on Vaccinia virus) was inactive.

Consider `O=[N+]([O-])c1cccc(/N=N/N2CCCC2)c1`, for which the CC50 was 66 µM with MT4, over 100 µM in [2], 80 µM in the data set with Vero and 42 µM in data set [5]. Also, the concentration giving a half-maximal response (EC50) was over 42 µM with Yellow fever virus; over 42 µM in data set [3]; over 80 µM in the data set on Coxsackievirus B2; 8 µM in data set [4]; over 80 µM with Human alphaherpesvirus 1; 30 µM with Poliovirus 1. For the same compound, the inhibition entry in [6] is “inactive”. Also, the result (in data set [7]; in the data set with Vaccinia virus) was inactive.

On to `Brc1ccc(/N=N/N2CCCCC2)cc1`, for which the CC50 (with MT4; in data set [2]; in the data set on Vero; in data set [5]) was over 100 µM in each case. For the same compound, the EC50 with Yellow fever virus is over 100 µM; in data set [3], over 100 µM; with Coxsackievirus B2 it was 25 µM; in data set [4], 73 µM; with Human alphaherpesvirus 1 it was over 100 µM; in the data set with Poliovirus 1, over 100 µM. Moreover, the inhibition entry in [6] is “inactive”. In addition, the result (in data set [7]; in the data set on Vaccinia virus) was inactive.

Turning to `COc1ccc(/N=N/N2CCCC2)cc1`, the cytotoxic concentration (CC50) in the data set with MT4 was 68 µM; in data set [2] it was 60 µM; in the data set on Vero, 90 µM; in data set [5], at least 100 µM. Besides, the concentration giving a half-maximal response (EC50) in the data set with Yellow fever virus is over 100 µM; in [3], over 100 µM; in the data set on Coxsackievirus B2, over 90 µM; in [4] it was over 90 µM; in the data set with Human alphaherpesvirus 1 it was over 90 µM; with Poliovirus 1, over 90 µM. The inhibition entry in [6] is “inactive”. Moreover, the result (in [7]; in the data set with Vaccinia virus) was inactive.

As to `c1ccc(/N=N/N2CCCC2)cc1`, the 50% cytotoxic concentration (CC50) in the data set with MT4 is over 100 µM; in data set [2] it was over 100 µM; in the data set on Vero, over 100 µM; in [5], at least 100 µM. The EC50 is over 100 µM in the data set with Yellow fever virus; over 100 µM in data set [3]; over 100 µM in the data set with Coxsackievirus B2; at least 100 µM in [4]; over 100 µM in the data set on Human alphaherpesvirus 1; over 100 µM with Poliovirus 1. Besides, in data set [6], the inhibition entry was “inactive”. The outcome (in data set [7]; in the data set on Vaccinia virus) was inactive.

For the compound `Brc1cccc(/N=N/N2CCCCC2)c1`, the half-maximal cytotoxic concentration (CC50) was over 100 µM in the data set on MT4, over 100 µM in [2], 85 µM with Vero and over 100 µM in data set [5]. The EC50 was over 100 µM with Yellow fever virus; over 100 µM in data set [3]; over 85 µM in the data set on Coxsackievirus B2; over 85 µM in [4]; over 85 µM with Human alphaherpesvirus 1; over 85 µM with Poliovirus 1. In addition, the inhibition result in data set [6] was “inactive”. The outcome (in data set [7]; in the data set with Vaccinia virus) was inactive.

As to `O=C1CCN(/N=N/c2ccccc2)CC1`, the CC50 with MT4 is over 100 µM; in data set [2], at least 100 µM; with Vero, 60 µM; in [5], 90 µM. Besides, the EC50 in the data set on Yellow fever virus is over 90 µM; in data set [3], over 90 µM; in the data set with Coxsackievirus B2, 13 µM; in data set [4] it was over 60 µM; with Human alphaherpesvirus 1, over 60 µM; in the data set with Poliovirus 1, over 60 µM. Further, in [6], the inhibition entry was “inactive”. Further, the outcome (in data set [7]; in the data set on Vaccinia virus) was inactive.

For the compound `O=[N+]([O-])c1ccc(/N=N/N2CCCC2)cc1`, the half-maximal cytotoxic concentration (CC50) in the data set on MT4 was at least 100 µM; in data set [2] it was over 100 µM; in the data set with Vero, 90 µM; in data set [5], at least 100 µM. In addition, the EC50 is over 100 µM with Yellow fever virus; over 100 µM in data set [3]; over 90 µM in the data set on Coxsackievirus B2; 60 µM in data set [4]; over 90 µM with Human alphaherpesvirus 1; 15 µM with Poliovirus 1. In data set [6], the inhibition entry is “inactive”. Also, the outcome (in [7]; in the data set with Vaccinia virus) was inactive.

For the compound `CN1CCN(/N=N/c2cc(F)ccc2F)CC1`, the CC50 was over 100 µM in the data set on MT4, over 100 µM in [2], at least 100 µM with Vero and over 100 µM in data set [5]. Also, the 50% effective concentration (EC50) is 50 µM in the data set with Yellow fever virus; 30 µM in data set [3]; 71 µM in the data set with Coxsackievirus B2; over 100 µM in data set [4]; 64 µM in the data set on Human alphaherpesvirus 1; over 100 µM in the data set with Poliovirus 1. For the same compound, the inhibition entry in data set [6] was “inactive”. The outcome (in data set [7]; in the data set with Vaccinia virus) was inactive.

For the compound `c1ccc(/N=N/N2CCN(c3ccccc3)CC2)cc1`, the CC50 in the data set with MT4 was 33 µM; in data set [2] it was over 100 µM; with Vero, at least 100 µM; in data set [5], over 100 µM. Further, the 50% effective concentration (EC50) with Yellow fever virus was over 100 µM; in data set [3], over 100 µM; in the data set on Coxsackievirus B2, over 100 µM; in data set [4], 8 µM; in the data set with Human alphaherpesvirus 1, over 100 µM; in the data set with Poliovirus 1, over 100 µM. For the same compound, in data set [6], the inhibition result was “inactive”. In addition, the result (in data set [7]; in the data set on Vaccinia virus) was inactive.

Regarding `c1ccc(/N=N/N2CCCCC2)cc1`, the cytotoxic concentration (CC50) (with MT4; in [2]; in the data set with Vero; in data set [5]) was over 100 µM each time. Moreover, the concentration for a half-maximal effect (EC50) (in the data set on Yellow fever virus; in data set [3]; in the data set with Coxsackievirus B2; in [4]; in the data set on Human alphaherpesvirus 1; in the data set on Poliovirus 1) was over 100 µM throughout. Also, the inhibition result in data set [6] is “inactive”. Besides, the result (in data set [7]; in the data set with Vaccinia virus) was inactive.

In the case of `Clc1cccc(/N=N/N2CCCC2)c1`, the half-maximal cytotoxic concentration (CC50) in the data set on MT4 was over 100 µM; in data set [2], over 100 µM; in the data set on Vero it was at least 100 µM; in data set [5], over 100 µM. Moreover, the concentration for a half-maximal effect (EC50) with Yellow fever virus was over 100 µM; in data set [3] it was over 100 µM; in the data set on Coxsackievirus B2, over 100 µM; in data set [4], over 100 µM; in the data set with Human alphaherpesvirus 1, over 100 µM; in the data set on Poliovirus 1, at least 100 µM. In data set [6], the inhibition result was “inactive”. Further, the outcome (in data set [7]; with Vaccinia virus) was inactive.
